Published values gathered from unrelated publications.
Each line is one published result; the experiments were not run side by side.
Target: Serine/threonine-protein kinase Nek3 (NEK3, Homo sapiens, UniProt P51956)
Tested at: 1 µM
Sequence (P51956 1-506, as in one of the studies): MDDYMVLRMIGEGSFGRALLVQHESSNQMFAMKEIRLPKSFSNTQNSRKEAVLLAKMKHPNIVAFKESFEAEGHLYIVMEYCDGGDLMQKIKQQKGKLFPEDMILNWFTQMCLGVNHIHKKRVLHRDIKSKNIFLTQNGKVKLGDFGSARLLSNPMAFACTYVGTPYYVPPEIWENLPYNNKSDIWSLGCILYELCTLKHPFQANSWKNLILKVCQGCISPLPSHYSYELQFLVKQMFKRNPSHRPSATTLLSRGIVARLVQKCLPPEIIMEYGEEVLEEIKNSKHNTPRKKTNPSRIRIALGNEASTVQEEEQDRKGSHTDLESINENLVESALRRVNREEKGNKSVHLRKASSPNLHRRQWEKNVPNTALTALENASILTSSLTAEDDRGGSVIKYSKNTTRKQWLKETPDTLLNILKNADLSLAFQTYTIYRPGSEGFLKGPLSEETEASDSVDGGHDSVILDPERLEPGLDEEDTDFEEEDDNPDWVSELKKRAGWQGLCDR

Compound | test | remaining binding [%]
O=C(O)[C@@H]1[C@@H](Cn2nnc3ccccc3c2=O)CC[C@H]1C(=O)c1ccc(OCCC2CCOCC2)cc1 | cell-free assay, competition with immobilised ligand | 83
CN(C)c1ncc(F)c(-c2cnn3ncccc23)n1 | binding | 70
Cc1cnc(Nc2ccc(C(=O)N3CCC(N4CCCC4)CC3)cc2)nc1-c1cc2ccccc2s1 | binding, competition with immobilised ligand | 2.4
CNC(=O)[C@@H]1CC[C@@H](n2c(-c3ccc4cnccc4c3)nc3ccc(C(=O)NCc4cccc(C(N)=O)c4)cc32)C1 | binding, competition with immobilised ligand | 61
N#CC1(c2ccccn2)CCN(Cc2cc(C(=O)N3CCCC3)c(=O)n3ccccc23)CC1 | cell-free assay, competition with immobilised ligand | 83
O=C(NCCCN1CCOCC1)c1ccc(Nc2ncc(Cl)c(-c3ccc(Cl)s3)n2)cc1 | binding, competition with immobilised ligand | 0.5
O=C(Nc1cnc(Oc2ccc(F)cc2)nc1)N1CCc2ncccc2[C@@H]1c1ccc(F)cc1 | cell-free assay, competition with immobilised ligand | 67
CC1CCCN1c1nccc(-c2cnn3ncccc23)n1 (stereo not drawn) | binding | 82
C=CC(=O)N1CCC(C(=O)NCC(=O)N2CCN(c3nc(-c4cnc(N)nc4C(F)F)nc(N4CCOCC4)n3)CC2)CC1 | binding, competition with immobilised ligand | 51
CN(C)c1nccc(-c2cnc3ncccn23)n1 | binding | 100
O=C(Nc1c[nH]nc1C(=O)NC1CCNCC1)c1cc(F)cc(F)c1 | binding, competition with immobilised ligand | 100
CN(C(=O)c1ccccc1)c1cc(N(C)c2ccc3c(c2)CCc2ccc(C(=O)NCCN4CCOCC4)cc2C3=O)ccc1F | cell-free assay, competition with immobilised ligand | 99
COc1cnc(Nc2cccc(S(N)(=O)=O)c2)nc1N1CCN(c2ccccc2)CC1 | binding, competition with immobilised ligand | 74
CCOCCn1cc(C(=O)Nc2ccc(-n3nc(-c4cccnc4)cc3C(F)(F)F)cn2)ccc1=O | cell-free assay, competition with immobilised ligand | 100
C[C@H]1CCN(c2nccc(-c3cnn4ncccc34)n2)C1 | binding | 70
Nc1ncc2c(n1)-c1c([nH]c3ccc(C#CC4CC4)cc13)CCCC2 | binding, competition with immobilised ligand | 78
O=C(c1ccc(Nc2nccc(-c3cc4ccccc4s3)n2)cc1)N1CCC(N2CCCC2)CC1 | binding, competition with immobilised ligand | 5.4
CN(c1nccc(-c2cnn3ncccc23)n1)C1CC1 | binding | 87
O=C(NCc1ncc(C(F)(F)F)cc1Cl)c1ccc2c(c1)C1(CCS(=O)(=O)CC1)[C@H](C1CC1)N2S(=O)(=O)c1ccc(F)cc1 | cell-free assay, competition with immobilised ligand | 100
N[C@H]1CCN(c2nccc(-c3cnn4ncccc34)n2)C1 | binding | 100
CCN1CCN(Cc2ccc(C(=O)Nc3ccc(C)c(Oc4ccc5c(c4)CC(=O)N5)c3)cc2C(F)(F)F)CC1 | binding, competition with immobilised ligand | 100
